In assay [1] the target is T1, Protein deacetylase HDAC6 (Homo sapiens) (UniProt Q9UBN7).
T1 sequence (whole entry): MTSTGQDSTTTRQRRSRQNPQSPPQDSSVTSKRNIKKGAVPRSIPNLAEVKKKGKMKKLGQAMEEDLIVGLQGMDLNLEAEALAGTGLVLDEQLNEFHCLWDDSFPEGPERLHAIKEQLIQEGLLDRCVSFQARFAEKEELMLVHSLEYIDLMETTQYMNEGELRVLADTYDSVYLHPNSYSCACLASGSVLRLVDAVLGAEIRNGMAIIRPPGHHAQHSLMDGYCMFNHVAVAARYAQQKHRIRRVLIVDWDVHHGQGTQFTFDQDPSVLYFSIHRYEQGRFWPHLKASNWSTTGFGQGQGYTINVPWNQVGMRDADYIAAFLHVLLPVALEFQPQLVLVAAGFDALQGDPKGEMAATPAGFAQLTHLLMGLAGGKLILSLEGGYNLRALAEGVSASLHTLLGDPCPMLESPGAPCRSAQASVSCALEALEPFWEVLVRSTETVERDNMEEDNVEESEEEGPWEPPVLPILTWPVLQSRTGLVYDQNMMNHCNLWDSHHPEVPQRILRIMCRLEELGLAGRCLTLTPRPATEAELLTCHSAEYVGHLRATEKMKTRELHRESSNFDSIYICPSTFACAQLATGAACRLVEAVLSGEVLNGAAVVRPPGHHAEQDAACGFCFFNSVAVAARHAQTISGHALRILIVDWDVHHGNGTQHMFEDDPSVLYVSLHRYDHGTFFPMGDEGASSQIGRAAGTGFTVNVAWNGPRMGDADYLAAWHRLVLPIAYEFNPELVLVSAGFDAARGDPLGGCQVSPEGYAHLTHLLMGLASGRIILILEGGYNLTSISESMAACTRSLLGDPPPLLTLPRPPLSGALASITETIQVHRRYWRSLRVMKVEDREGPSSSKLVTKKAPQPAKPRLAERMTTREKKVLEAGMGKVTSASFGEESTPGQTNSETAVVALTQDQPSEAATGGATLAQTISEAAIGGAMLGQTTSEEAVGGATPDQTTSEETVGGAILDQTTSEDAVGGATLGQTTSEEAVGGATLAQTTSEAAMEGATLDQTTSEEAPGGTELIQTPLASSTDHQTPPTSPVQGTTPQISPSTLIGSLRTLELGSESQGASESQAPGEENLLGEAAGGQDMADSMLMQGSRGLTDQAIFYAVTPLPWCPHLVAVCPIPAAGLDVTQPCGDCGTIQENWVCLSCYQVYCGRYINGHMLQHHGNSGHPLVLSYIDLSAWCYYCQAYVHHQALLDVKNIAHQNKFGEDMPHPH
In words: Inhibition of N-terminal GST tagged human recombinant HDAC6 (1 to 1215 residues) expressed in Sf9 insect cells using Z-Lys(Ac)-AMC as fluorogenic substrate at 10 uM preincubated for 60 mins followed by substrate addition and measured after 90 mins by microplate reader analysis relative to control. As to conditions: time 150.0 min. Put shortly: (§1)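 Human recombinant enzyme was preincubated with 3-fold inhibitor dilutions for 60 min at 25 °C in Tris-HCl pH 8.0 buffer with BSA. ZMAL (75 μM solution) was then added, and the mix was incubated 90 min at 37 °C (max 1% DMSO). Trypsin was added for 30 min at 37 °C, and fluorescence was read at ex 355/em 460. Tested at least twice in duplicate.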

The target of assay [2] is Histone deacetylase 1 (Homo sapiens) (UniProt Q13547). Briefly: Inhibition of C-terminal 6His/FLAG tagged human recombinant HDAC1 (1 to 482 residues) […] expressed in Sf9 insect cells using Z-Lys(Ac)-AMC as fluorogenic substrate at 10 uM preincubated for 60 mins followed by substrate addition and measured after 90 mins by microplate reader analysis relative to control. The following applies: time 150.0 min. Summed up:
as §1

The target in assay [3] is Histone deacetylase 4 (Homo sapiens) (UniProt P56524). Briefly: Inhibition of N-terminal GST-tagged/C-terminal His-tagged human HDAC4 (627 to 1084 residues) expressed in Sf9 insect cells using Boc-Lys(Tfa)-AMC as fluorogenic substrate at 10 uM preincubated for 60 mins followed by substrate addition and measured after 90 mins by microplate reader analysis relative to control. As to conditions: time 150.0 min. Summed up: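 Recombinant human HDAC4 was preincubated with inhibitor for 60 min at 25 °C in Tris-HCl pH 8.0/BSA buffer. Boc-Lys(Tfa)-AMC (42.86 μM solution) was then added for 90 min at 37 °C, followed by trypsin for 30 min at 37 °C. Fluorescence was read at ex 355/em 460. Tested at least twice in duplicate.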
Chain of Histone deacetylase 4 (Homo sapiens) (P56524 whole entry, the tested form may be a part): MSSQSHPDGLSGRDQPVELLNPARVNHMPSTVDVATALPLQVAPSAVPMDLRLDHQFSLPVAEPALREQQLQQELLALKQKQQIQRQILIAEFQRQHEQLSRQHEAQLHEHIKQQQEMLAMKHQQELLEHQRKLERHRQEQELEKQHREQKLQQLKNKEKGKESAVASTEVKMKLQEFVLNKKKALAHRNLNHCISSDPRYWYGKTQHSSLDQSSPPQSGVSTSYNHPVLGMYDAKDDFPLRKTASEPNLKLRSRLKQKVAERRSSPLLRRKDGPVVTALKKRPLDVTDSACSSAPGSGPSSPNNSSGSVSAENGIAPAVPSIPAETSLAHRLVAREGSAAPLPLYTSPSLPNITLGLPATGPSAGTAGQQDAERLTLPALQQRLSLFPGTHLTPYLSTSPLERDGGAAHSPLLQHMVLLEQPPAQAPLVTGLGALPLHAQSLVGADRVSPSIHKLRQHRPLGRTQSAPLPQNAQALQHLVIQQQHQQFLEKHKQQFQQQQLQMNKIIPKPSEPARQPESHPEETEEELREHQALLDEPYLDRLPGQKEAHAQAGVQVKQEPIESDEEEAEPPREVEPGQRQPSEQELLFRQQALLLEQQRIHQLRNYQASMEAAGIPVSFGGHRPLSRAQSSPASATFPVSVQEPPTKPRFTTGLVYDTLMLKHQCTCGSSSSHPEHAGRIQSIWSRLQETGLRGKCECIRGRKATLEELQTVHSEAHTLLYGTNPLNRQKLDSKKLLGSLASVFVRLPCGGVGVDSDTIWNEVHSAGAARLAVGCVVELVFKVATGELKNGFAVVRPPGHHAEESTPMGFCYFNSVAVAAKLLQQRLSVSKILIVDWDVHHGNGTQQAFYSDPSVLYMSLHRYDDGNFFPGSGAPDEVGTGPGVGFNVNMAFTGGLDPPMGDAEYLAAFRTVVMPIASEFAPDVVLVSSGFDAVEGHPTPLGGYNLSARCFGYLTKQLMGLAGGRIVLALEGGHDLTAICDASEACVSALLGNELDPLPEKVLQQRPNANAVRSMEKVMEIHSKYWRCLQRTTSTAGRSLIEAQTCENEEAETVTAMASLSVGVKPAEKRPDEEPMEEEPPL

For assay [4], the target named is Histone deacetylase 2 (Homo sapiens) (UniProt Q92769). Briefly: Inhibition of C-terminal 6His-tagged human recombinant HDAC2 (1 to 488 residues) expressed in Sf9 insect cells using Z-Lys(Ac)-AMC as fluorogenic substrate at 10 uM preincubated for 60 mins followed by substrate addition and measured after 90 mins by microplate reader analysis relative to control. The following applies: time 150.0 min. Summed up: as §1
Chain of Histone deacetylase 2 (Homo sapiens) (Q92769 whole entry, the tested form may be a part): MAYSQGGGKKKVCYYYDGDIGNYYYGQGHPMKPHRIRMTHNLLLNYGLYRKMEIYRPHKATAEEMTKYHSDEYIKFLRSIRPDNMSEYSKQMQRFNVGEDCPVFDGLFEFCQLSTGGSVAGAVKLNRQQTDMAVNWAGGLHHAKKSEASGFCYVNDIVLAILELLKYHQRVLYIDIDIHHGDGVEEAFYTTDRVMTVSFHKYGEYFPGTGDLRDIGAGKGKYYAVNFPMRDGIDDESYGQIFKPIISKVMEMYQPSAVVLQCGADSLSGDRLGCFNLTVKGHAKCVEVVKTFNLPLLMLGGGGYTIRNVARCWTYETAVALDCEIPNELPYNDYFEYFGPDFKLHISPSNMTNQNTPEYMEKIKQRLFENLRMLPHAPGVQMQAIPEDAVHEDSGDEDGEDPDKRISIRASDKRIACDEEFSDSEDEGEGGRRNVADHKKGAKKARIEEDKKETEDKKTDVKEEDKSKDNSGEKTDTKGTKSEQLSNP

Assay [5] concerns the target Histone deacetylase 3/Nuclear receptor corepressor 2 (HDAC3/NCoR2) (Homo sapiens) (UniProt O15379+Q9Y618). In words: Inhibition of C-terminal His-tagged human HDAC3 (1 to 428 residues)/N-terminal GST tagged human NcoR2 (395 to 489 residues) expressed in Sf9 insect cells using Z-Lys(Ac)-AMC as fluorogenic substrate at 10 uM preincubated for 60 mins followed by substrate addition and measured after 90 mins by microplate reader analysis relative to control. The following applies: time 150.0 min. Summed up: as §1

Assay [6] addresses T2, Protein deacetylase HDAC6 (Homo sapiens, UniProt Q9UBN7).
T2 sequence (Q9UBN7 whole entry): T1 sequence (whole entry)
Briefly: Inhibition of N-terminal GST tagged human recombinant HDAC6 (1 to 1215 residues) expressed in Sf9 insect cells using Z-Lys(Ac)-AMC as fluorogenic substrate preincubated for 60 mins followed by substrate addition and measured after 90 mins by microplate reader analysis.

Chain of Histone deacetylase 1 (Homo sapiens) (Q13547 whole entry, the tested form may be a part): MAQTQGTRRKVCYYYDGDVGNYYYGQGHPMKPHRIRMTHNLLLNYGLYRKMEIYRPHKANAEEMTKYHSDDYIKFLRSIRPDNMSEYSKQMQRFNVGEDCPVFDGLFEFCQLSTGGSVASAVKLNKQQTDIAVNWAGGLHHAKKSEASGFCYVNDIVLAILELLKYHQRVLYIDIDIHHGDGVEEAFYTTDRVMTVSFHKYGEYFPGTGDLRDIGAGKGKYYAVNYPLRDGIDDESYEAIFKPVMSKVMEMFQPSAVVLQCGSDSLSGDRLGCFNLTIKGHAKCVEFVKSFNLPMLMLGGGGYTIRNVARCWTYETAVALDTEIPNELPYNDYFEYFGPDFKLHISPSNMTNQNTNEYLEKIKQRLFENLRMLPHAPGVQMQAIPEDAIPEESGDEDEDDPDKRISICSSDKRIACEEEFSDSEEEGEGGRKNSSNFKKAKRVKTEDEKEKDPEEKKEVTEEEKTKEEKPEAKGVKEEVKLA

With `NNC(=O)c1cnc(NCc2ccccc2)nc1`, the inhibition (commonly the relative decrease from the control value, in per cent) in assay [1] was 30%.

Regarding `Cc1ccc(-c2nnc(C(F)F)o2)cn1`, the inhibition is < 15% in assay [2]; < 15% in assay [3]; < 15% in assay [4]; 39% in assay [1]; < 15% in assay [5].

For `FC(F)c1nnc(-c2ccccc2)o1`, the inhibition in assay [2], in assay [3], in assay [4], in assay [1] and in assay [5] was < 15% each time.

Regarding `FC(F)c1nnc(-c2cncnc2)o1`, the inhibition in assay [2] is < 15%; in assay [3] it was < 15%; in assay [4], < 15%; in assay [1], 56%; in assay [5], < 15%.

Regarding `CCCCN(Cc1ccc(-c2nnc(C(F)F)o2)cc1)C(=O)c1ccccc1`, the inhibition in assay [2] is < 15%; in assay [3], < 15%; in assay [4], < 15%; in assay [1], 75%; in assay [5], < 15%.

Regarding `Cc1nnc(-c2cnc(NCc3ccccc3)nc2)o1`, the inhibition in assay [1] is < 15%.

With `COc1ccc(CNc2ncc(-c3nnc(C(F)F)o3)cn2)cc1`, the inhibition in assay [2], in assay [3], in assay [4] and in assay [5] was < 15% throughout. The IC50 (in general, the concentration that inhibits the measured activity by half) in assay [6] stood at 337 nM.

As to `CCCCN(Cc1ccc(-c2nnc(C(F)F)o2)cc1)C(=O)Nc1ccccc1`, the inhibition in assay [2] was < 15%; in assay [3] it was < 15%; in assay [4], < 15%; in assay [1] it was 76%; in assay [5] it was < 15%.

Consider `CN(C)c1ccc(C(=O)N(CC(=O)NCc2ccccc2)Cc2ccc(-c3nnc(C(F)F)o3)cc2)cc1`, for which the inhibition in assay [2] was < 15%; in assay [3] it was < 15%; in assay [4], < 15%; in assay [1], 27%; in assay [5], < 15%.

Consider `FCc1nnc(-c2cnc(NCc3ccccc3)nc2)o1`, for which the inhibition in assay [1] came to 54%.

As for `O=C(NNC(=O)C(F)F)c1cnc(NCc2ccccc2)nc1`, the inhibition in assay [1] was < 15%.
